Laboratory results as given in ChEMBL document CHEMBL1157032, “Synthesis and antimicrobial activity of novel pyrazolo[3,4-d]pyrimidin derivatives” (2010).
Values after ≈ are worked out from the molar mass of the structure shown. Active and inactive are the calls of the source. The rule behind the calls is not given here.

Columns and labels:
[1] = tested on: Serratia marcescens; test: Antimicrobial activity against Serratia marcescens MTCC 86 at 10 ug/ml after 24 hrs by agar diffusion method; assay type: functional
Method in brief: (§1)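 Agar well diffusion on Mueller Hinton agar. Plates were seeded with bacterial suspension in sterile 0.85% saline at 10⁵ cfu/mL. Compound dilutions in 1% DMSO went into 6 mm wells, with DMSO alone as control. Plates were incubated 24 h at 37 ± 0.5 °C, and the zone of inhibition was measured in mm.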

[2] = tested on: Proteus vulgaris; test: Antimicrobial activity against Proteus vulgaris MTCC 1771 at 10 ug/ml after 24 hrs by agar diffusion method; assay type: functional; method in brief: as §1
[3] = tested on: Aspergillus flavus; test: Antimicrobial activity against Aspergillus flavus MTCC 2501 at 30 ug/ml after 48 hrs by agar diffusion method; assay type: functional, organism-based
Method in brief: (§2)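 Agar well diffusion on Sabouraud dextrose agar. Plates were spread with fungal spore suspension in sterile distilled water adjusted to 10⁶ cfu/mL. Compound dilutions in 1% DMSO went into 6 mm wells, with DMSO alone as control. Plates were incubated 48 h at 28 ± 0.2 °C, and the inhibition zone was read in mm.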

[4] = tested on: Aspergillus niger; test: Antimicrobial activity against Aspergillus niger MTCC 1781 at 30 ug/ml after 48 hrs by agar diffusion method; assay type: functional, organism-based; method in brief: as §2
[5] = tested on: Trichoderma viride; test: Antimicrobial activity against Trichoderma viride MTCC 167 at 30 ug/ml after 48 hrs by agar diffusion method; assay type: functional, organism-based; method in brief: as §2
[6] = tested on: Staphylococcus aureus; test: Antimicrobial activity against Staphylococcus aureus MTCC 96 at 10 ug/ml after 24 hrs by agar diffusion method; assay type: functional; method in brief: as §1
[7] = tested on: Bacillus subtilis; test: Antimicrobial activity against Bacillus subtilis MTCC 1789 at 10 ug/ml after 24 hrs by agar diffusion method; assay type: functional; method in brief: as §1
[8] = tested on: Penicillium chrysogenum; test: Antimicrobial activity against Penicillium chrysogenum MTCC 1996 at 30 ug/ml after 48 hrs by agar diffusion method; assay type: functional, organism-based; method in brief: as §2
[9] = tested on: Candida albicans; test: Antimicrobial activity against Candida albicans MTCC 227 at 30 ug/ml after 48 hrs by agar diffusion method; assay type: functional, organism-based; method in brief: as §2
[10] = tested on: Pseudomonas aeruginosa; test: Antimicrobial activity against Pseudomonas aeruginosa MTCC 2488 at 10 ug/ml after 24 hrs by agar diffusion method; assay type: functional; method in brief: as §1
[11] = tested on: Priestia megaterium; test: Antimicrobial activity against Bacillus megaterium MTCC 1684 at 10 ug/ml after 24 hrs by agar diffusion method; assay type: functional; method in brief: as §1
[12] = tested on: Klebsiella pneumoniae; test: Antimicrobial activity against Klebsiella pneumoniae NCIM 2957 at 10 ug/ml after 24 hrs by agar diffusion method; assay type: functional; method in brief: as §1
[13] = tested on: Serratia marcescens; test: Antimicrobial activity against Serratia marcescens MTCC 86 after 24 hrs; assay type: functional; settings: MTCC 86, 24 h
Method in brief: (§3)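 Agar well diffusion on Mueller Hinton agar seeded with 0.1 mL of a 10⁵ cfu/mL bacterial suspension in 0.85% sterile saline. 6 mm wells received 0.1 mL of each compound dilution in DMSO (1% DMSO; DMSO alone as control). Plates were incubated 24 h at 37 ± 0.5 °C. Read-out was zone of inhibition in mm. MIC was taken as the lowest concentration giving complete growth inhibition.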

[14] = tested on: Pseudomonas aeruginosa; test: Antimicrobial activity against Pseudomonas aeruginosa MTCC 2488 after 24 hrs; assay type: functional; settings: MTCC 2488, 24 h; method in brief: as §3
[15] = tested on: Klebsiella pneumoniae; test: Antimicrobial activity against Klebsiella pneumoniae NCIM 2957 after 24 hrs; assay type: functional; settings: NCIM 2957, 24 h; method in brief: as §3
[16] = tested on: Proteus vulgaris; test: Antimicrobial activity against Proteus vulgaris MTCC 1771 after 24 hrs; assay type: functional; settings: MTCC 1771, 24 h; method in brief: as §3
[17] = tested on: Trichoderma viride; test: Antimicrobial activity against Trichoderma viride MTCC 167 at MIC after 48 hrs by agar diffusion method; assay type: functional
Method in brief: (§4)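 Fungal spore suspensions in sterile distilled water were adjusted to 10⁶ cfu/mL, and 0.1 mL was spread on Sabouraud dextrose agar. 6 mm wells were filled with 0.1 mL of compound dilution in DMSO (1% DMSO; DMSO-only control). Plates were incubated 48 h at 28 ± 0.2 °C, and inhibition zones were measured in mm. MIC was the lowest concentration completely inhibiting growth.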

[18] = tested on: Aspergillus flavus; test: Antimicrobial activity against Aspergillus flavus MTCC 2501 after 48 hrs; assay type: functional; settings: MTCC 2501, 48 h; method in brief: as §4
[19] = tested on: Penicillium chrysogenum; test: Antimicrobial activity against Penicillium chrysogenum MTCC 1996 at MIC after 48 hrs by agar diffusion method; assay type: functional; method in brief: as §4
[20] = tested on: Klebsiella pneumoniae; test: Antimicrobial activity against Klebsiella pneumoniae NCIM 2957 at MIC after 24 hrs by agar diffusion method; assay type: functional; method in brief: as §3
[21] = tested on: Staphylococcus aureus; test: Antimicrobial activity against Staphylococcus aureus MTCC 96 at MIC after 24 hrs by agar diffusion method; assay type: functional; method in brief: as §3
[22] = tested on: Escherichia coli; test: Antimicrobial activity against Escherichia coli MTCC 1650 at MIC after 24 hrs by agar diffusion method; assay type: functional; method in brief: as §3
[23] = tested on: Candida albicans; test: Antimicrobial activity against Candida albicans MTCC 227 after 48 hrs; assay type: functional; settings: MTCC 227, 48 h; method in brief: as §4
[24] = tested on: Escherichia coli; test: Antimicrobial activity against Escherichia coli MTCC 1650 after 24 hrs; assay type: functional; settings: MTCC 1650, 24 h; method in brief: as §3
[25] = tested on: Staphylococcus aureus; test: Antimicrobial activity against Staphylococcus aureus MTCC 96 after 24 hrs; assay type: functional; settings: MTCC 96, 24 h; method in brief: as §3
[26] = tested on: Priestia megaterium; test: Antimicrobial activity against Bacillus megaterium MTCC 1684 after 24 hrs; assay type: functional; settings: MTCC 1684, 24 h; method in brief: as §3
[27] = tested on: Serratia marcescens; test: Antimicrobial activity against Serratia marcescens MTCC 86 at MIC after 24 hrs by agar diffusion method; assay type: functional; method in brief: as §3
[28] = tested on: Aspergillus flavus; test: Antimicrobial activity against Aspergillus flavus MTCC 2501 at MIC after 48 hrs by agar diffusion method; assay type: functional; method in brief: as §4
[29] = tested on: Trichoderma viride; test: Antimicrobial activity against Trichoderma viride MTCC 167 after 48 hrs; assay type: functional; settings: MTCC 167, 48 h; method in brief: as §4
[30] = tested on: Penicillium chrysogenum; test: Antimicrobial activity against Penicillium chrysogenum MTCC 1996 after 48 hrs; assay type: functional; settings: MTCC 1996, 48 h; method in brief: as §4
[31] = tested on: Aspergillus niger; test: Antimicrobial activity against Aspergillus niger MTCC 1781 after 48 hrs; assay type: functional; settings: MTCC 1781, 48 h; method in brief: as §4
[32] = tested on: Proteus vulgaris; test: Antimicrobial activity against Proteus vulgaris MTCC 1771 at MIC after 24 hrs by agar diffusion method; assay type: functional; method in brief: as §3
[33] = tested on: Bacillus subtilis; test: Antimicrobial activity against Bacillus subtilis MTCC 1789 after 24 hrs; assay type: functional; settings: MTCC 1789, 24 h; method in brief: as §3
[34] = tested on: Pseudomonas aeruginosa; test: Antimicrobial activity against Pseudomonas aeruginosa MTCC 2488 at MIC after 24 hrs by agar diffusion method; assay type: functional; method in brief: as §3
[35] = tested on: Priestia megaterium; test: Antimicrobial activity against Bacillus megaterium MTCC 1684 at MIC after 24 hrs by agar diffusion method; assay type: functional; method in brief: as §3
[36] = tested on: Aspergillus niger; test: Antimicrobial activity against Aspergillus niger MTCC 1781 at MIC after 48 hrs by agar diffusion method; assay type: functional; method in brief: as §4
[37] = tested on: Candida albicans; test: Antimicrobial activity against Candida albicans MTCC 227 at MIC after 48 hrs by agar diffusion method; assay type: functional; method in brief: as §4
[38] = tested on: Bacillus subtilis; test: Antimicrobial activity against Bacillus subtilis MTCC 1789 at MIC after 24 hrs by agar diffusion method; assay type: functional; method in brief: as §3

For `CN(C)[C@@H]1C(O)=C(C(N)=O)C(=O)[C@@]2(O)C(O)=C3C(=O)c4c(O)cccc4[C@@](C)(O)[C@H]3C[C@@H]12` [TETRACYCLINE], the zone of inhibition at 10 µg/mL ([1]; MTCC 86, 24 h, read-out: IZ) was 15 mm, the zone of inhibition at 10 µg/mL ([2]; MTCC 1771, 24 h, read-out: IZ) was 20 mm and the “inhibition zone (IZ)” value [3] was “inactive”. For the same compound, the “inhibition zone (IZ)” value [4] was “inactive”, the “inhibition zone (IZ)” value [5] was “inactive” and the zone of inhibition at 10 µg/mL ([6]; MTCC 96, 24 h, read-out: IZ) was 25 mm. For the same compound, the zone of inhibition at 10 µg/mL ([7]; MTCC 1789, 24 h, read-out: IZ) was 20 mm, the “inhibition zone (IZ)” value [8] was “inactive” and the “inhibition zone (IZ)” value [9] was “inactive”. For the same compound, the zone of inhibition at 10 µg/mL ([10]; MTCC 2488, 24 h, read-out: IZ) was 32 mm, the zone of inhibition at 10 µg/mL ([11]; MTCC 1684, 24 h, read-out: IZ) was 27 mm and the zone of inhibition at 10 µg/mL ([12]; NCIM 2957, 24 h, read-out: IZ) was 17 mm.

With `Nc1n[nH]c2nc3scc(-c4ccc(O)cc4)n3c(=O)c12` the MIC [13] was 50 µg/mL (≈ 167 µM), the MIC [14] was 50 µg/mL (≈ 167 µM) and the MIC [15] was 50 µg/mL (≈ 167 µM). For the same compound, the MIC [16] was 50 µg/mL (≈ 167 µM), the “inhibition zone (IZ)” value [17] was 26 mm and the MIC [18] was 250 µg/mL (≈ 835 µM). The “inhibition zone (IZ)” value [19] was 29 mm, the “inhibition zone (IZ)” value [20] was 11 mm and the “inhibition zone (IZ)” value [21] was 30 mm. The “inhibition zone (IZ)” value [22] was “inactive”, the MIC [23] was 250 µg/mL (≈ 835 µM) and the MIC [24] was 50 µg/mL (≈ 167 µM). The MIC [25] was 50 µg/mL (≈ 167 µM), the MIC [26] was 50 µg/mL (≈ 167 µM) and the “inhibition zone (IZ)” value [27] was 17 mm. The “inhibition zone (IZ)” value [28] was 21 mm, the MIC [29] was 250 µg/mL (≈ 835 µM) and the MIC [30] was 250 µg/mL (≈ 835 µM). For the same compound, the MIC [31] was 250 µg/mL (≈ 835 µM), the “inhibition zone (IZ)” value [32] was 14 mm and the MIC [33] was 50 µg/mL (≈ 167 µM). The “inhibition zone (IZ)” value [34] was 25 mm, the “inhibition zone (IZ)” value [35] was “inactive” and the “inhibition zone (IZ)” value [36] was 16 mm. The “inhibition zone (IZ)” value [37] was “inactive” and the “inhibition zone (IZ)” value [38] was 12 mm.

For NYSTATIN, the “inhibition zone (IZ)” value [1] was “inactive”, the “inhibition zone (IZ)” value [2] was “inactive” and the inhibition zone (IZ) [3] was 14 mm. For the same compound, the inhibition zone (IZ) [4] was 14 mm, the inhibition zone (IZ) [5] was 18 mm and the “inhibition zone (IZ)” value [6] was “inactive”. For the same compound, the “inhibition zone (IZ)” value [7] was “inactive”, the inhibition zone (IZ) [8] was 17 mm and the inhibition zone (IZ) [9] was 17 mm. For the same compound, the “inhibition zone (IZ)” value [10] was “inactive”, the “inhibition zone (IZ)” value [11] was “inactive” and the “inhibition zone (IZ)” value [12] was “inactive”.
